pIC50: −log10 of the molar value.
How the values were obtained:
[1] = system: CEM-4; assay: Concentration required to reduce the viability of uninfected CEM-4 cells by 50%; assay type: functional; conditions: Homo sapiens
In short: (§1)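 Cytotoxicity in uninfected CEM-4 or MT-4 cells, measured as inhibition of cell growth. The value is the concentration that lowers viability by 50%.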

[2] = system: CEM-4; assay: Inhibitory concentration required to inhibit HIV-induced cytopathicity in CEM-4 cells by 50%; assay type: functional, cell-based; conditions: Homo sapiens
In short: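 CEM-4 cells infected with HIV-1 (strain HTLV-III_B/LAI). The end point is 50% inhibition of HIV-induced cytopathicity.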

[3] = system: Vero; assay: Concentration required to reduce Junin virus-inducted cytopathicity by 50% (Vero cells); assay type: functional, cell-based; conditions: Chlorocebus sabaeus
[4] = system: MT4; assay: Concentration required to inhibit human immunodeficiency virus-2 induced cytopathicity in MT-4 cells by 50%; assay type: functional, cell-based
In short: (§2)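 MT-4 cells infected with HIV-1 (strain HTLV-III_B/LAI) or HIV-2 (strain LAV_ROD). The end point is 50% inhibition of virus-induced cytopathicity.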

[5] = system: HeLa; assay: Concentration required to reduce Coxsackie virus-inducted cytopathicity by 50% (HeLa cells); assay type: functional, cell-based; conditions: Homo sapiens
[6] = system: Vaccinia virus; assay: Concentration required to reduce vaccinia virus-inducted cytopathicity by 50% (E6SM cells); assay type: functional, organism-based, Orthopoxvirus vaccinia; conditions: Orthopoxvirus vaccinia, E6SM
[7] = system: Vero; assay: Concentration required to reduce sindbis virus-inducted cytopathicity by 50% (Vero cells); assay type: functional, cell-based; conditions: Chlorocebus sabaeus
[8] = system: HEL; assay: Concentration required to reduce human cytomegalo virus(Davis) inducted cytopathicity by 50% (HEL cells); assay type: functional, cell-based
In short: (§3)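 Virus was added in the presence of compound, and the cells were incubated until cytopathic effect was scored. The value is the concentration that reduces virus-induced CPE by 50%.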

[9] = system: E6SM; assay: Concentration required to reduce herpes simplex virus-1TK (F) inducted cytopathicity by 50% (E6SM cells); assay type: functional, cell-based; conditions: Homo sapiens; in short: as §3
[10] = system: E6SM; assay: Concentration required to cause a microscopically detectable alteration of normal E6SM cell morphology; assay type: functional, cell-based; conditions: Homo sapiens, read-out: IC50
In short: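 Minimum cytotoxic concentration, read microscopically as the level that causes a detectable alteration of normal cell morphology.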

[11] = system: Vero; assay: Concentration required to reduce parainfluenza-3 virus-inducted cytopathicity by 50% (Vero cells); assay type: functional, cell-based; conditions: Chlorocebus sabaeus
[12] = system: MT4; assay: Concentration required to inhibit human immunodeficiency virus-1 induced cytopathicity in MT-4 cells by 50%; assay type: functional, cell-based; in short: as §2
[13] = system: HeLa; assay: Concentration required to reduce vesicular stomatitis virus-inducted cytopathicity by 50% (HeLa cells); assay type: functional, cell-based; conditions: Homo sapiens
[14] = system: Human immunodeficiency virus 1; assay: Concentration required to inhibit by 50% human immunodeficiency virus-1 induced syncytium formation upon coculturing persistently HIV-infected HUT-78 cells with MOLT-4 cells; assay type: functional, organism-based; conditions: Human immunodeficiency virus 1, MOLT-4
In short: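 MOLT-4 (clone 8) cells at 1 × 10^6 cells/mL, cocultured with an equal number of persistently infected HUT-78/HIV-1 or HUT-78/HIV-2 cells across a range of compound concentrations. Giant cells were counted under the microscope after 24 h of cocultivation. The value is the concentration giving 50% inhibition of syncytium formation.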

[15] = system: Vero; assay: Concentration required to reduce Coxsackie virus-inducted cytopathicity by 50% (Vero cells); assay type: functional, cell-based; conditions: Chlorocebus sabaeus
[16] = system: E6SM; assay: Concentration required to reduce herpes simplex virus-2(196) inducted cytopathicity by 50% (E6SM cells); assay type: functional, cell-based; conditions: Homo sapiens; in short: as §3
[17] = system: E6SM; assay: Concentration required to reduce herpes simplex virus-2(G) inducted cytopathicity by 50% (E6SM cells); assay type: functional, cell-based; conditions: Homo sapiens; in short: as §3
[18] = system: E6SM; assay: Concentration required to reduce herpes simplex virus-1TK (KOS) inducted cytopathicity by 50% (E6SM cells); assay type: functional, cell-based; conditions: Homo sapiens; in short: as §3
[19] = system: E6SM; assay: Concentration required to reduce herpes simplex virus-1TK (VMW1837) inducted cytopathicity by 50% (E6SM cells); assay type: functional, cell-based; conditions: Homo sapiens; in short: as §3
[20] = system: Vero; assay: Concentration required to reduce Tacaribe virus-inducted cytopathicity by 50% (Vero cells); assay type: functional, cell-based; conditions: Chlorocebus sabaeus
[21] = system: MT4; assay: Concentration required to reduce the viability of uninfected MT-4 cells by 50%; assay type: functional; conditions: Homo sapiens; in short: as §1
[22] = system: E6SM; assay: Concentration required to reduce herpes simplex virus-2(Lyons) inducted cytopathicity by 50% (E6SM cells); assay type: functional, cell-based; conditions: Homo sapiens; in short: as §3
[23] = system: Vero; assay: Concentration required to cause a microscopically detectable alteration of normal Vero cell morphology; assay type: functional, cell-based; conditions: Chlorocebus sabaeus
[24] = system: Vero; assay: Concentration required to reduce reovirus-1 inducted cytopathicity by 50% (Vero cells); assay type: functional, cell-based; conditions: Chlorocebus sabaeus
[25] = system: E6SM; assay: Concentration required to reduce herpes simplex virus-1TK (McIntyre) inducted cytopathicity by 50% (E6SM cells); assay type: functional, cell-based; conditions: Homo sapiens; in short: as §3
[26] = system: HeLa; assay: Concentration required to cause a microscopically detectable alteration of normal Hela cell morphology; assay type: functional, cell-based; conditions: Homo sapiens
[27] = system: HEL; assay: Concentration required to inhibit HEL cell growth by 50%; assay type: functional, cell-based; conditions: Homo sapiens
[28] = system: E6SM; assay: Concentration required to reduce herpes simplex virus-1TK( B2006) inducted cytopathicity by 50% (E6SM cells); assay type: functional, cell-based; conditions: Homo sapiens; in short: as §3
[29] = system: Vero; assay: Concentration required to reduce forest virus-inducted cytopathicity by 50% (Vero cells); assay type: functional, cell-based; conditions: Chlorocebus sabaeus
[30] = system: HeLa; assay: Concentration required to reduce polio-1 virus-inducted cytopathicity by 50% (HeLa cells); assay type: functional, cell-based; conditions: Homo sapiens
[31] = system: Human immunodeficiency virus 2; assay: Concentration required to inhibit by 50% human immunodeficiency virus-2 induced syncytium formation upon coculturing persistently HIV-infected HUT-78 cells with MOLT-4 cells; conditions: HUT-78, MOLT-4
[32] = system: HEL; assay: Concentration required to reduce human cytomegalo virus(AD-169) inducted cytopathicity by 50% (HEL cells); assay type: functional, cell-based; in short: as §3

`CO[C@H]1O[C@H](COCCCSCC(=O)O)[C@@H](OCCCSCC(=O)O)[C@@H](OCCCSCC(=O)O)[C@H]1OCCCSCC(=O)O` was tested, and the CC50 [1] was > 370 µM and the pIC50 [2] was < 3.43.
With `CO[C@H]1O[C@H](COCCCSC(CC(=O)O)C(=O)O)[C@@H](OCCCSC(CC(=O)O)C(=O)O)[C@@H](OCCCSC(CC(=O)O)C(=O)O)[C@H]1OCCCSC(CC(=O)O)C(=O)O` (stereo partly drawn) the CC50 [1] was > 265 µM and the pIC50 [2] was 4.16.
`CO[C@H]1O[C@H](COCCCSCCC(=O)O)[C@@H](OCCCSCCC(=O)O)[C@@H](OCCCSCCC(=O)O)[C@H]1OCCCSCCC(=O)O` was tested, and the CC50 [1] was > 346 µM and the pIC50 [2] was < 3.46.
In the case of `O=S(=O)(O)CCSCCCOC[C@H]1O[C@@](COCCCSCCS(=O)(=O)O)(O[C@H]2O[C@H](COCCCSCCS(=O)(=O)O)[C@@H](OCCCSCCS(=O)(=O)O)[C@H](OCCCSCCS(=O)(=O)O)[C@H]2OCCCSCCS(=O)(=O)O)[C@@H](OCCCSCCS(=O)(=O)O)[C@@H]1OCCCSCCS(=O)(=O)O`, the pIC50 [3] was < 4.60, the pIC50 [4] was < 3.90 and the pIC50 [5] was < 4.29. For the same compound, the CC50 [1] was > 50.6 µM, the pIC50 [6] was < 4.00 and the pIC50 [7] was < 4.00. The pIC50 [8] was < 4.60, the pIC50 [9] was < 4.00 and the minimum cytotoxic concentration [10] was > 203 µM. For the same compound, the pIC50 [11] was < 4.00, the pIC50 [12] was < 3.90 and the pIC50 [13] was < 4.29. For the same compound, the pIC50 [14] was < 3.90, the pIC50 [15] was < 4.00 and the pIC50 [16] was < 4.00. The pIC50 [17] was < 4.00, the pIC50 [18] was < 4.00 and the pIC50 [19] was < 4.00. The pIC50 [20] was < 4.60, the pIC50 [2] was < 4.30 and the CC50 [21] was > 127 µM. For the same compound, the pIC50 [22] was < 4.00, the pIC50 [23] was < 4.00 and the pIC50 [24] was < 4.00. For the same compound, the pIC50 [25] was < 4.00, the pIC50 [26] was < 4.00 and the pIC50 [27] was < 4.60. For the same compound, the pIC50 [28] was < 3.69, the pIC50 [29] was < 4.00 and the pIC50 [30] was < 4.29. The pIC50 [31] was < 3.90 and the pIC50 [32] was < 4.60.
For `O=C(O)CCSCCCOC[C@H]1O[C@@](COCCCSCCC(=O)O)(O[C@H]2O[C@H](COCCCSCCC(=O)O)[C@@H](OCCCSCCC(=O)O)[C@H](OCCCSCCC(=O)O)[C@H]2OCCCSCCC(=O)O)[C@@H](OCCCSCCC(=O)O)[C@@H]1OCCCSCCC(=O)O`, the pIC50 [3] was < 4.92, the pIC50 [4] was < 3.83 and the pIC50 [5] was < 3.92. The CC50 [1] was > 59.3 µM, the pIC50 [6] was < 3.63 and the pIC50 [7] was < 4.23. The pIC50 [9] was < 3.63, the minimum cytotoxic concentration [10] was > 237 µM and the pIC50 [11] was < 4.23. The pIC50 [12] was 4.54, the pIC50 [13] was < 3.92 and the pIC50 [14] was < 3.83. For the same compound, the pIC50 [15] was < 4.23, the pIC50 [16] was < 3.63 and the pIC50 [17] was < 3.63. For the same compound, the pIC50 [18] was < 3.63, the pIC50 [19] was < 3.63 and the pIC50 [20] was < 4.92. For the same compound, the pIC50 [2] was < 4.23, the CC50 [21] was > 148 µM and the pIC50 [22] was < 3.92. For the same compound, the pIC50 [23] was < 3.92, the pIC50 [24] was < 4.23 and the pIC50 [25] was < 3.63. The pIC50 [26] was < 3.92, the pIC50 [27] was < 4.52 and the pIC50 [28] was < 3.63. For the same compound, the pIC50 [29] was < 4.23, the pIC50 [30] was < 3.92 and the pIC50 [31] was < 3.83.

— ChEMBL document CHEMBL1130336, “Polyanion inhibitors of human immunodeficiency virus and other viruses. 6. Micelle-like anti-HIV polyanionic compounds based on a carbohydrate core” (J Med Chem, 1997)
